Compound activity as filed in PubChem.
The entries come from a sample that favours hits as a whole.
CHOP UPR activ – apoptotic UPR (CHOP) activation | AID 449763 | 330,000 tested, 0.34% active | activation, % at 10 µM | CHO-CHOP luciferase reporter, luminescence; percent of tunicamycin response over DMSO baseline;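 active = at 10 µM dose, activation of 40% or more, normalized to positive control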;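 note: 100% = tunicamycin at 10 µg/mL and 0% = DMSO alone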
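System: CHO CHOP reporter cells. Amount: 500 cells per well. Buffer or medium: F12 medium, 10% FBS. Compound dosing: one dose, 10 µM in 0.5% DMSO. Incubation: 6 h compound exposure at 37 °C after overnight seeding. Technique: Steady-Glo luciferase luminescence. Benchmarks: tunicamycin and DMSO controls.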
T cruzi inh – blocks replication of Trypanosoma cruzi; T. cruzi beta-gal in NIH3T3, luminescence, 90 h; inhibition, % (test concentration not listed); 300,000 tested, 1.4% active;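 active = mean inhibition across valid replicates above about 55%, limit read from the data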;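 note: signal also drops with host cell toxicity which is not excluded here; 0% = plate median of DMSO wells and 100% = zero luminescence signal; higher percent means less beta-gal luminescence so fewer parasites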
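System: NIH/3T3 fibroblasts plus reporter T. cruzi. Medium: DMEM plus 2% FBS. Probe or stimulus: 5000 reporter trypomastigotes per well. Compound: single 50 nL compound addition per well in DMSO. Incubation: co-culture of at least 90 h after 3 h attachment. Detection: GalScreen β-gal luminescence, detergent lysis, 60 min. Evaluation: parasite load inhibition, %.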
CHOP inhibitor – CHOP inhibition in unfolded protein response. CHO-K1 CHOP-promoter luciferase, tunicamycin-induced, 15-18 h. inhibition, % at 10 µM. 220,000 tested, 3.8% active;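 active = compounds that reduced the stress-induced luciferase reporter signal by more than about 70% of percent inhibition, limit read from the data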;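 note: 0% = tunicamycin plus vehicle and 100% = wells without tunicamycin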
Dynein cargo inh – dynein cargo transport inhibition; 3617.4 mouse cells, GR-EGFP nuclear translocation imaging; test concentration mostly 20 µM; stimulated with dexamethasone, 1 µM; stronger effect = lower value; z-score, hits read low; 220,000 tested, 0.47% active; AID 1381;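 active = plate z-score of nuclear minus cytoplasmic receptor signal below a set negative limit, without overly bright fluorescence or cell loss, cut at about -3.5 in these data, passing the limit was not always enough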;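 note: z-score of nuclear minus cytoplasmic ring GR-EGFP intensity difference per well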
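Buffer or medium: tetracycline-free induction medium containing charcoal-stripped FBS / Reagent: dexamethasone agonist, 1.0 µM final, for 30 min / Technique: automated 10x imaging of fixed Hoechst-stained cells / Times: induction 48 h, compound 1 h, agonist 30 min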
UPR XBP1 act – adaptive UPR (XBP1) activation; AID 463104; CHO-XBP1 luciferase reporter, IRE1-XBP1 UPR activation, luminescence; percent of tunicamycin response, DMSO as zero; 330,000 tested, 0.33% active; activation, % at 20 µM;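 active = versus positive control, 20 µM dose yields 30% or more activation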;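 note: 100% = tunicamycin at 10 µg/mL and 0% = DMSO only wells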
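Material: CHO-XBP1 cells stably carrying IRE1-XBP1-driven luciferase reporter / Amount: 1000 cells per well / Compound: 20 µM, 1% DMSO / Times: 6 h treatment, 37 °C / Detection: luciferase luminescence / Measure: % activation of reporter signal versus tunicamycin and DMSO controls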
Lmaj promast – Leishmania major promastigote growth inhibition. Leishmania major promastigotes, resazurin fluorescence viability. inhibition, % at 10 µM. 200,000 tested, 9% active. AID 1063; in the data active = inhibition above about 50%;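 note: promastigotes grown with compound for 44 hours at 28 °C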
The depositor's hits bear a star.

What do the screens show for `O=C(c1ccc(Cl)cc1)C1CCCN(Cc2cccn2-c2cccnc2)C1` (stereo unspecified)?
CHOP UPR activ: -0.1; T cruzi inh: 58.1*; CHOP inhibitor: 45.4; Dynein cargo inh: 0.383; UPR XBP1 act: -0.3; Lmaj promast: 86.7*

What do the screens show for `COc1ccc(Cn2c(-c3ccco3)nc3oc4cc(OC)ccc4c(=O)c3c2=O)cc1`?
CHOP UPR activ: 6.5; T cruzi inh: 16.0; CHOP inhibitor: 92.1*; Dynein cargo inh: -0.518; UPR XBP1 act: 7.8; Lmaj promast: 24.6

How did COc1cccc(Cn2cnc3c(NS(=O)(=O)c4ccc(Cl)cc4)c(C)c(C)cc32)c1 do in these assays?
CHOP UPR activ: -2.2; T cruzi inh: -27.4; CHOP inhibitor: 44.3; Dynein cargo inh: -0.408; UPR XBP1 act: 0.1; Lmaj promast: 50.4*

How did CCC1Oc2ccc(C)cc2N(CC(=O)N2CCOCC2)C1=O (stereo unspecified) do in these assays?
CHOP UPR activ: 0.1; T cruzi inh: -4.4; UPR XBP1 act: -0.7

How did CC1CC(C)CN(CCOCCSc2ccc(Cl)cc2)C1 (stereo unspecified) do in these assays?
CHOP UPR activ: -0.7; T cruzi inh: 41.2; CHOP inhibitor: -6.7; Dynein cargo inh: -0.213; UPR XBP1 act: -0.3; Lmaj promast: 90.5*

How did Cc1cc(C(=O)Nc2ccc(F)c(Cl)c2)on1 do in these assays?
CHOP UPR activ: 2.1; T cruzi inh: -5.9; UPR XBP1 act: 0.9

Results for COc1ccc(-c2nc(CN(C)C(C)c3ccon3)c(C)o2)c(C)c1C (stereo unspecified) ?
CHOP UPR activ: 1.2; T cruzi inh: 7.5; CHOP inhibitor: 28.2; Dynein cargo inh: 0.31; UPR XBP1 act: -5.0; Lmaj promast: 5.7

How did CC(=O)N[C@H]1[C@H](OC2CCCCC2)O[C@H](COC(C)=O)[C@@H](OC(C)=O)[C@@H]1OC(C)=O do in these assays?
CHOP UPR activ: -1.2; T cruzi inh: -5.1; UPR XBP1 act: -0.9

How did CNC(=S)N(Cc1ccc(OC)cc1)Cc1cc2cccc(C)c2[nH]c1=O do in these assays?
CHOP UPR activ: -2.3; T cruzi inh: 18.5; CHOP inhibitor: 6.5; Dynein cargo inh: 0.25; UPR XBP1 act: -5.1; Lmaj promast: 57.0*

Results for Cc1ccc(C)c(NC(=O)Cn2nc(-c3ccccc3)nc2-c2ccccc2)c1 ?
CHOP UPR activ: -2.4; T cruzi inh: 14.0; CHOP inhibitor: 86.8*; Dynein cargo inh: 0.31; UPR XBP1 act: -0.4; Lmaj promast: 11.6

How did Cc1cccc(N(C)S(=O)(=O)c2cccc3nsnc23)c1 do in these assays?
CHOP UPR activ: 0.3; T cruzi inh: 4.8; CHOP inhibitor: 94.1*; Dynein cargo inh: 0.573; UPR XBP1 act: -1.6; Lmaj promast: -1.6

Results for COC(=O)c1c(C(=O)OC)c2cccc3cc(-c4ccccc4)c4ccc1c4n32 ?
CHOP UPR activ: -0.1; T cruzi inh: 12.9; CHOP inhibitor: 82.9*; Dynein cargo inh: -0.821; UPR XBP1 act: 16.9; Lmaj promast: -1.4

Results for CS(=O)(=O)c1ccc2nc(NC(=O)C3=NN(c4ccccc4)C(=O)CC3)sc2c1 ?
CHOP UPR activ: -0.5; T cruzi inh: -10.0; CHOP inhibitor: 17.4; Dynein cargo inh: 0.354; UPR XBP1 act: -2.3

Results for CC1Cc2ccccc2N1CC(=O)NC(=O)NC1CCCC1 (stereo unspecified) ?
CHOP UPR activ: 1.6; CHOP inhibitor: 17.8; Dynein cargo inh: 0.409; UPR XBP1 act: -1.4; Lmaj promast: 97.5*

How did COc1cc(-c2nc3ccccc3s2)ccc1O do in these assays?
CHOP UPR activ: 4.9; T cruzi inh: -16.0; CHOP inhibitor: 15.1; Dynein cargo inh: 0.308; UPR XBP1 act: 5.0; Lmaj promast: -3.8

Results for O=C(c1ccccc1Cl)N1CCNCC1 ?
CHOP UPR activ: 0.3; T cruzi inh: -10.5; CHOP inhibitor: 34.9; Dynein cargo inh: -0.621; UPR XBP1 act: -0.6; Lmaj promast: -0.4

How did COc1ccccc1-n1cnnc1SCc1csc(-c2ccccc2)n1 do in these assays?
CHOP UPR activ: -1.3; CHOP inhibitor: 27.1; Dynein cargo inh: -0.158; UPR XBP1 act: 2.5; Lmaj promast: 17.5

Results for COc1ccc(NC(=O)c2cccnc2Nc2ccc(OC)cc2)cc1 ?
CHOP UPR activ: -1.7; T cruzi inh: 16.0; CHOP inhibitor: -11.5; Dynein cargo inh: 0.0933; UPR XBP1 act: 4.4; Lmaj promast: 76.0*

Results for CCN(CC)c1nc(C#N)nc(N(CC)CC)n1 ?
CHOP UPR activ: -1.5; T cruzi inh: 6.6; CHOP inhibitor: 78.8*; Dynein cargo inh: 2.38; UPR XBP1 act: 0.2; Lmaj promast: 18.9

Results for O=C(Cc1ccc(S(=O)(=O)N2CCOCC2)s1)OCc1ccc(Cl)cc1 ?
CHOP UPR activ: 1.1; UPR XBP1 act: -2.5

How did Cc1ccc(/C=N/Nc2ccc(C(=O)O)cc2)s1 do in these assays?
CHOP UPR activ: -9.5; T cruzi inh: -8.4; CHOP inhibitor: 75.2*; Dynein cargo inh: -1.59; UPR XBP1 act: -6.5; Lmaj promast: -18.1

Results for CCCCn1nnc(NC(=O)c2ccc(-c3cccc(Cl)c3)o2)n1 ?
CHOP UPR activ: 2.2; T cruzi inh: 8.2; CHOP inhibitor: 16.6; Dynein cargo inh: 2.13; UPR XBP1 act: 3.9; Lmaj promast: 50.9*

Results for COc1ccc(S(=O)(=O)N2CCN(C)CC2)cc1Br ?
CHOP UPR activ: -2.7; T cruzi inh: -16.4; CHOP inhibitor: 1.6; Dynein cargo inh: -0.175; UPR XBP1 act: 2.3; Lmaj promast: 0.3

Results for COC(=O)C1=CN(Cc2ccc(F)cc2)C=C(C(=O)OC)C1c1ccc(O)c(OC)c1 ?
CHOP UPR activ: -0.2; T cruzi inh: 2.5; UPR XBP1 act: 0.3

How did COc1ccc(C(=O)COC(=O)c2cc(=O)c3ccccc3o2)cc1 do in these assays?
CHOP UPR activ: -1.8; UPR XBP1 act: -2.8

What do the screens show for `Cc1ccccc1Nc1c(-c2cccnc2)nc2ccccn12`?
CHOP UPR activ: -0.3; T cruzi inh: -13.6; CHOP inhibitor: -11.2; Dynein cargo inh: -0.476; UPR XBP1 act: -3.2

Results for COc1ccccc1NS(=O)(=O)c1cccc(C(=O)NCC(c2cccs2)N2CCOCC2)c1 (stereo unspecified) ?
CHOP UPR activ: -0.4; UPR XBP1 act: -1.7

What do the screens show for `CC(Nc1c([N+](=O)[O-])c(=O)oc2ccccc12)C(Cl)c1ccccc1` (stereo unspecified)?
CHOP UPR activ: -2.7; T cruzi inh: -1.3; CHOP inhibitor: -39.0; Dynein cargo inh: -2.1; UPR XBP1 act: 1.7; Lmaj promast: 56.3*
